Reference: ChEMBL document CHEMBL4411315, “Discovery of Novel Dual Histone Deacetylase and Mammalian Target of Rapamycin Target Inhibitors as a Promising Strategy for Cancer Therapy” (J Med Chem, 2019)

Columns and labels:
MM1.S = test: Antiproliferative activity against human MM1S cells after 72 hrs by MTT assay; format: functional, cell-based
[1] = target: PI3-kinase p110-alpha/p85-alpha (Homo sapiens) (UniProt P27986+P42336); test: Inhibition of recombinant human full length N-terminal His-tagged/untagged p110alpha/p85alpha expressed in baculovirus expression system at 500 nM using PIP2 as substrate after 1 hr by Kinase-Glo reagent-based assay relative to control
MCF7 = test: Antiproliferative activity against human MCF7 cells after 72 hrs by MTT assay; format: functional, cell-based; conditions: MCF7, 72 h
Raji = test: Antiproliferative activity against human Raji cells after 72 hrs by MTT assay; format: functional, cell-based
Outline: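 Log-phase cells were plated at 10000-15000 per well and exposed to serial concentrations after 24 h for 72 h. Read-out was MTT for 1-3 h, then 20% SDS overnight and absorbance at 570 nm. IC50 was calculated from growth versus untreated control, as mean ± SEM of at least three independent experiments.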

HCT-116 = test: Antiproliferative activity against human HCT116 cells after 72 hrs by MTT assay; format: functional, cell-based; conditions: HCT-116, 72 h
[2] = target: Serine/threonine-protein kinase mTOR (Homo sapiens, UniProt P42345); test: Inhibition of recombinant N-terminal FLAG-tagged human mTOR (1362 to end residues) at 500 nM using ULight-4E-BP1 (Thr37/46) peptide as substrate after 1 hr by fluorescence assay relative to control

Row | SMILES | IC50 (MM1.S) [nM] | inhibition [1] [%] | IC50 (MCF7) [nM] | IC50 (Raji) [nM] | IC50 (HCT-116) [nM] | inhibition [2] [%]
1 | COc1ccc(-c2nc(N3CCOCC3)c3cnn(CCCCCCC(=O)NO)c3n2)cn1 | > 500 | 3.3 | 372 | 44.9 | 66.9 | 58
2 | COc1ccc(-c2nc(N3CCOCC3)c3cnn(CCCCCCC(=O)NO)c3n2)cc1 | 354 | -1 | 70.6 | 29.3 | 38 | 38
3 | O=C(CCCCCCn1ncc2c(N3CCOCC3)nc(-c3ccc(NC(=O)NCCO)cc3)nc21)NO | 60.3 |  |  | 61.1 | 57.2 | 
4 | O=C(CCCCCCn1ncc2c(N3CCOCC3)nc(-c3cc[nH]c3)nc21)NO | 52.3 | -3.8 | 180 | 15.3 | 107 | 85
5 | CNC(=O)Nc1ccc(-c2nc(N3CCOCC3)c3cnn(CCCCCCC(=O)NO)c3n2)cc1 | 13.4 |  |  | 3.5 | 51.6 | 
6 | Cc1ccc(NC(=O)Nc2ccc(-c3nc(N4CCOCC4)c4cnn(CCCCCCC(=O)NO)c4n3)cc2)cc1 | 24.7 |  |  | 22.1 | 26.1 | 
7 | O=C(CCCCCCn1ncc2c(N3CCOCC3)nc(-c3cccnc3)nc21)NO | > 500 | -0.1 | > 500 | > 500 | 296 | 17
8 | Nc1ccc(-c2nc(N3CCOCC3)c3cnn(CCCCCCC(=O)NO)c3n2)cn1 | 8.4 | 1.9 | 163 | 7.1 | 61.3 | 35
9 | COc1cccc(NC(=O)Nc2ccc(-c3nc(N4CCOCC4)c4cnn(CCCCCCC(=O)NO)c4n3)cc2)c1 | 464 |  |  | 247 | > 500 | 
10 | Cc1cccnc1NC(=O)Nc1ccc(-c2nc(N3CCOCC3)c3cnn(CCCCCCC(=O)NO)c3n2)cc1 | 20.2 |  |  | 19 | 24.6 | 
11 | O=C(CCCCCCn1ncc2c(N3CCOCC3)nc(-c3ccc(NC(=O)Nc4ncc(Br)cn4)cc3)nc21)NO | 64.3 |  |  | 60.8 | 144 | 
12 | Nc1ncc(-c2nc(N3CCOCC3)c3cnn(CCCCCCC(=O)NO)c3n2)cn1 | 32.6 | 1.2 | 221 | 31.7 | 163 | 40
13 | O=C(CCCCCCn1ncc2c(N3CCOCC3)nc(-c3ccoc3)nc21)NO | 15.6 | 8.4 | 156 | 7.7 | 34.9 | 35
14 | CS(=O)(=O)c1ccc(-c2nc(N3CCOCC3)c3cnn(CCCCCCC(=O)NO)c3n2)cc1 | 168 | 31 | > 500 | 111 | 76.5 | 64
15 | O=C(CCCCCCn1ncc2c(N3CCOCC3)nc(-c3ccsc3)nc21)NO | 35.6 | 9.7 | 202 | 14.6 | 72.8 | 55
16 | CCCNC(=O)Nc1ccc(-c2nc(N3CCOCC3)c3cnn(CCCCCCC(=O)NO)c3n2)cc1 | 83.4 |  |  | 42.5 | 104 | 
17 | CC(O)CNC(=O)Nc1ccc(-c2nc(N3CCOCC3)c3cnn(CCCCCCC(=O)NO)c3n2)cc1 (stereo not drawn) | 305 |  |  | 153 | 441 | 
